Measured values from ChEMBL document CHEMBL4130485, “Inhibitors of Yellow Fever Virus replication based on 1,3,5-triphenyl-4,5-dihydropyrazole scaffold: Design, synthesis and antiviral evaluation” (Eur J Med Chem, 2017).

Assays:
[1] = system: Mammalian orthoreovirus 1; test: Antiviral activity against Reovirus 1 infected in golden hamster BHK21 cells assessed as protection against virus-induced cytopathic effect after 3 to 4 days by MTT assay; format: functional, organism-based; settings: Mammalian orthoreovirus 1, BHK-21
Summary of the method: (§1)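 BHK-21 cells (MDBK for BVDV) seeded at 5×10^4 (BHK) or 3×10^4 (MDBK) cells/well and grown overnight to confluence. Infected at m.o.i. 0.01 in maintenance MEM-Earle with 0.5% inactivated FBS. Serial compound dilutions added 2 h later (final 100, 20, 4, 0.8 µM; DMSO ≤0.1%). Viability read by MTT after 3–4 days at 37 °C. EC50 obtained by linear regression against untreated controls; mean of three determinations.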

[2] = Cytotoxicity against golden hamster BHK21 cells assessed as decrease in cell viability after 72 hrs by MTT assay; format: cell-based, Mesocricetus auratus, BHK-21
Summary of the method: (§2)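 Uninfected MDBK (6×10^5 cells/mL, 10% horse serum) or BHK (1×10^6 cells/mL, 10% FBS) cells in MEM-Earle with serial compound dilutions at 37 °C, 5% CO2, run in parallel with the antiviral assays. Viability read by MTT after 72 h. CC50 by linear regression; mean of three determinations.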

West Nile virus = test: Antiviral activity against West Nile virus clinical isolate infected in golden hamster BHK21 cells assessed as protection against virus-induced cytopathic effect after 3 to 4 days by MTT assay; format: functional, organism-based; settings: BHK-21; summary of the method: as §1
[3] = system: Bovine viral diarrhea virus 1; test: Antiviral activity against Bovine viral diarrhea virus NADL ATCC VR 534 infected in bovine MDBK cells assessed as protection against virus-induced cytopathic effect after 3 to 4 days by MTT assay; format: functional, organism-based, Bovine viral diarrhea virus 1-NADL; settings: Bovine viral diarrhea virus isolates and strains, ATCC VR 534, MDBK; summary of the method: as §1
[4] = Selectivity index, ratio of CC50 for bovine MDBK cells to EC50 for Bovine viral diarrhea virus NADL ATCC VR 534; format: toxicity; settings: cattle, read-out: Ratio CC50/EC50
Summary of the method: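 Selectivity index calculated as MDBK CC50 divided by BVDV EC50, both by MTT.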

[5] = Cytotoxicity against African green monkey Vero 76 cells assessed as decrease in cell viability after 48 to 96 hrs by MTT assay; format: cell-based; settings: chlorocebus sabaeus
Summary of the method: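 Vero 76 cells seeded at 5×10^5 cells/mL in D-MEM with 10% FBS and incubated with serial compound dilutions at 37 °C, 5% CO2. Viability read by MTT after 48–96 h. CC50 by linear regression versus untreated controls.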

dengue virus type 2 = test: Antiviral activity against Dengue virus type 2 clinical isolate infected in golden hamster BHK21 cells assessed as protection against virus-induced cytopathic effect after 3 to 4 days by MTT assay; format: functional, organism-based; settings: BHK-21; summary of the method: as §1
Human orthopneumovirus = test: Antiviral activity against Human respiratory syncytial virus A2 ATCC VR 1540 infected in African green monkey Vero 76 cells assessed as protection against virus-induced cytopathic effect after 5 days by crystal violet staining-based plaque reduction assay; format: functional, organism-based; settings: ATCC VR 1540, Vero 76, 120 h
[6] = Cytotoxicity against bovine MDBK cells assessed as decrease in cell viability after 72 hrs by MTT assay; format: cell-based, Bos taurus; settings: cattle; summary of the method: as §2
[7] = system: Human immunodeficiency virus 1; test: Antiviral activity against HIV1 3B infected in human MT4 cells assessed as protection against virus-induced cytopathic effect after 4 days by MTT assay; format: functional, organism-based; settings: Human immunodeficiency virus 1, 3B, MT4, 96 h
Summary of the method: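 MT-4 cells (1×10^4/well) in RPMI with serial compound dilutions, infected with 100 CCID50 HIV-1 (m.o.i. 0.01). Viability read by MTT after 4 days at 37 °C. EC50 for 50% protection from cytopathicity obtained by linear regression versus untreated controls; mean of three determinations.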

Yellow fever virus [8] = test: Potency index, ratio of azauridine EC50 to compound EC50 for Yellow fever virus 17D vaccine (Stamaril Pasteur J07B01); format: functional
Human alphaherpesvirus 1 = test: Antiviral activity against Human herpesvirus 1 KOS ATCC VR 1493 infected in African green monkey Vero 76 cells assessed as protection against virus-induced cytopathic effect after 3 days by crystal violet staining-based plaque reduction assay; format: functional, organism-based; settings: Human alphaherpesvirus 1, KOS, Vero 76, 72 h
Vaccinia virus = test: Antiviral activity against Vaccinia virus Lister ATCC VR 1549 infected in African green monkey Vero 76 cells assessed as protection against virus-induced cytopathic effect after 3 days by crystal violet staining-based plaque reduction assay; format: functional, organism-based; settings: Orthopoxvirus vaccinia, ATCC VR 1549, Vero 76, 72 h
[9] = Selectivity index, ratio of CC50 for golden hamster BHK21 cells to EC50 for Yellow fever virus 17D; format: toxicity; settings: read-out: Ratio CC50/EC50
Summary of the method: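 Selectivity index calculated as BHK-21 CC50 divided by YFV EC50, both from MTT assays.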

[10] = system: Vesicular stomatitis Indiana virus; test: Antiviral activity against Vesicular stomatitis virus Indiana ATCC VR 158 infected in African green monkey Vero 76 cells assessed as protection against virus-induced cytopathic effect after 2 days by crystal violet staining-based plaque reduction assay; format: functional, organism-based; settings: ATCC VR 158, Vero 76, 48 h
[11] = Cytotoxicity against human MT4 cells assessed as decrease in cell viability after 96 hrs by MTT assay; format: cell-based
Summary of the method: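 Exponentially growing MT-4 cells seeded at 1×10^5 cells/mL in RPMI-1640 with 10% FBS and incubated with serial compound dilutions at 37 °C, 5% CO2. Viability read by MTT after 96 h. CC50 by linear regression versus untreated controls.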

Yellow fever virus [12] = test: Antiviral activity against Yellow fever virus 17D vaccine (Stamaril Pasteur J07B01) infected in golden hamster BHK21 cells assessed as protection against virus-induced cytopathic effect after 3 to 4 days by MTT assay; format: functional, organism-based; settings: BHK-21; summary of the method: as §1
[13] = Antiviral activity against Human enterovirus B Faulkner ATCC VR 185 infected in African green monkey Vero 76 cells assessed as protection against virus-induced cytopathic effect after 3 days by crystal violet staining-based plaque reduction assay; format: functional, cell-based; settings: Faulkner ATCC VR 185, Vero 76, 72 h
[14] = Selectivity index, ratio of CC50 for African green monkey Vero 76 cells to EC50 for Human coxsackievirus B5 Faulkner; format: toxicity; settings: read-out: Ratio CC50/EC50
Summary of the method: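 Selectivity index calculated as Vero 76 CC50 (MTT) divided by CVB-5 plaque-reduction EC50.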

Enterovirus C = test: Antiviral activity against Enterovirus C Sabin […] infected in African green monkey Vero 76 cells assessed as protection against virus-induced cytopathic effect after 2 days by crystal violet staining-based plaque reduction assay; format: functional, organism-based; settings: Vero 76, 48 h
[15] = Cytotoxicity against African green monkey Vero 76 cells assessed as decrease in cell viability after 5 days by MTT assay; format: cell-based; settings: chlorocebus sabaeus

Structure (SMILES)	EC50 [1] [µM]	CC50 at 72 h [2] [µM]	EC50 (West Nile virus) [µM]	EC50 [3] [µM]	CC50 [5] [µM]	EC50 (dengue virus type 2) [µM]	EC50 (Human orthopneumovirus) [µM]	CC50 at 72 h [6] [µM]	EC50 [7] [µM]	Ratio EC50 (Yellow fever virus [8])	EC50 (Human alphaherpesvirus 1) [µM]	EC50 (Vaccinia virus) [µM]	selectivity ratio [9]	EC50 [10] [µM]	CC50 at 96 h [11] [µM]	EC50 (Yellow fever virus [12]) [µM]	EC50 [13] [µM]	selectivity ratio [14]	EC50 (Enterovirus C) [µM]	CC50 at 120 h [15] [µM]	other results
Cc1ccc(C2CC(c3ccc(OCc4ccccc4)cc3)=NN2c2ccc(S(N)(=O)=O)cc2)cc1 (centres undefined)	> 32	32 to 36	> 36	2.5	100	> 36	> 100	80	> 35	10	> 100	> 100	20	> 100	35	1.8	13	7.7	> 100	–	selectivity ratio [4]: 32
NS(=O)(=O)c1ccc(N2N=C(c3ccc(Oc4ccccc4)cc3)CC2c2ccccc2)cc1 (centres undefined)	> 11	11 to 13	> 13	> 5	85	> 13	> 35	5	13	10	> 85	> 85	6.2	> 85	42	2.1	3.5	24.3	> 85	35	–
Cc1ccc(C2CC(c3ccc(Oc4ccccc4)cc3)=NN2c2ccc(S(N)(=O)=O)cc2)cc1 (centres undefined)	> 8	8 to 9	> 9	> 21	86	> 9	> 20	21	> 7.2	10	> 86	> 86	5	> 86	7.2	1.8	> 86	–	> 86	20	–
